Active and inactive are the calls of the source. The rule behind the calls is not given here.
Columns and labels:
Plasma [1] = experiment: Anticoagulant activity in human plasma assessed as concentration required to double the activated partial thromboplastin time measured after 5 mins; assay type: ADME, cell-free
Method in brief: (§1)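 Clotting times (APTT and PT) measured in human plasma over a range of compound concentrations. The value is the concentration needed to double each clotting time.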

[2] = target: T1, Neutrophil elastase (Homo sapiens) (UniProt P08246); experiment: Inhibition of human neutrophil elastase assessed as reduction in elastin-congo red hydrolysis preincubated for 30 mins followed by elastin-congo red addition measured after 48 hrs
T1 sequence (whole entry): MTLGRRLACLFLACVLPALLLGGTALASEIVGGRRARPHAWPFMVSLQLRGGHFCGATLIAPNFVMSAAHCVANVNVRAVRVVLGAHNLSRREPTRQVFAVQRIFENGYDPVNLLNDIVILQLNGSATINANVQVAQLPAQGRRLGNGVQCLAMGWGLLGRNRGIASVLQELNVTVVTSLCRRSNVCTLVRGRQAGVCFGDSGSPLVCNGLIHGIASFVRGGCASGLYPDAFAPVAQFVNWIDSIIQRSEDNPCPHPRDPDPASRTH
Method in brief: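 Elastin-congo red hydrolysis by HNE at pH 8. Congo red released by elastin degradation is quantified by absorbance at 497 nm. Run in triplicate; error bars are one standard deviation.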

Neutrophil elastase = target: T2, Neutrophil elastase (Homo sapiens, UniProt P08246); experiment: Inhibition of human neutrophil elastase using S1384 as substrate preincubated for 5 mins followed by substrate addition
T2 sequence (P08246 whole entry): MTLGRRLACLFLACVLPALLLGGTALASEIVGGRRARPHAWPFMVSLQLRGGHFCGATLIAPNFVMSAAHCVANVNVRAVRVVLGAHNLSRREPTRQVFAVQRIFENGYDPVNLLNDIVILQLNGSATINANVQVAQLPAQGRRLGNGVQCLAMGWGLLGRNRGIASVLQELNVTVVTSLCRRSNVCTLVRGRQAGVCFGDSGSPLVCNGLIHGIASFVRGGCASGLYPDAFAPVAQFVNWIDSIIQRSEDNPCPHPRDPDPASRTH

Plasma [3] = experiment: Anticoagulant activity in human plasma assessed as concentration required to double the prothrombin time measured after 5 mins; assay type: ADME, cell-free; method in brief: as §1

Compound	2aPTT (Plasma [1]) [µM]	inhibition [2]	IC50 (Neutrophil elastase) [µM]	2PT (Plasma [3]) [µM]
O=C(OC[C@H]1O[C@@H](OC(=O)c2cc(OS(=O)(=O)[O-])c(O)c(OS(=O)(=O)[O-])c2)[C@H](OC(=O)c2cc(OS(=O)(=O)[O-])c(O)c(OS(=O)(=O)[O-])c2)[C@@H](OC(=O)c2cc(OS(=O)(=O)[O-])c(O)c(OS(=O)(=O)[O-])c2)[C@@H]1OC(=O)c1cc(OS(=O)(=O)[O-])c(O)c(OS(=O)(=O)[O-])c1)c1cc(OS(=O)(=O)[O-])c(O)c(OS(=O)(=O)[O-])c1.[Na+].[Na+].[Na+].[Na+].[Na+].[Na+].[Na+].[Na+].[Na+].[Na+] [sulfated pentagalloylglucoside]	49	Active	0.04	152
O=c1c(OS(=O)(=O)O)c(-c2ccc(OS(=O)(=O)O)c(OS(=O)(=O)O)c2)oc2cc(OS(=O)(=O)O)cc(OCc3ccc(COc4cc(OS(=O)(=O)O)cc5oc(-c6ccc(OS(=O)(=O)O)c(OS(=O)(=O)O)c6)c(OS(=O)(=O)O)c(=O)c45)cc3)c12	–	–	0.23	–
O=c1c(OS(=O)(=O)O)c(-c2ccc(OS(=O)(=O)O)c(OS(=O)(=O)O)c2)oc2cc(OS(=O)(=O)O)cc(OCCOc3cc(-c4oc5cc(OS(=O)(=O)O)cc(OCCOc6cc(OS(=O)(=O)O)cc7oc(-c8ccc(OS(=O)(=O)O)c(OS(=O)(=O)O)c8)c(OS(=O)(=O)O)c(=O)c67)c5c(=O)c4OS(=O)(=O)O)ccc3OS(=O)(=O)O)c12	–	–	0.14	–

From ChEMBL document CHEMBL4304745, “On the Process of Discovering Leads That Target the Heparin-Binding Site of Neutrophil Elastase in the Sputum of Cystic Fibrosis Patients” (J Med Chem, 2019)
